ChEMBL document CHEMBL2034859, “Simple, fast and efficient synthesis of β-keto esters from the esters of heteroaryl compounds, its antimicrobial study and cytotoxicity towards various cancer cell lines” (Bioorg Med Chem Lett, 2012)

Experiments:
ACHN [1] = assay: Cytotoxicity against human ACHN cells at 3 uM after 48 hrs by WST-1 assay; format: functional
How it was run: (§1)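 Cells from ATCC were grown in DMEM with 10% heat-inactivated FBS at 37 °C in 5% CO2. Log-phase cells were seeded at 5 × 10^3 per well and left to recover overnight. They were then exposed to a range of compound concentrations for 48 h, with 0.2% DMSO as the vehicle control. CCK-8 (WST) reagent was added for 2 h and absorbance was measured.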

ACHN [2] = assay: Cytotoxicity against human ACHN cells at 10 uM after 48 hrs by WST-1 assay; format: functional; how it was run: as §1
Calu-1 [3] = assay: Cytotoxicity against human Calu1 cells at 0.1 uM after 48 hrs by WST-1 assay; format: functional; how it was run: as §1
MCF-10A [4] = assay: Cytotoxicity against human MCF10A cells at 30 uM after 48 hrs by WST1 assay; format: cell-based
NCI-H460 [5] = assay: Cytotoxicity against human NCI-H460 cells at 3 uM after 48 hrs by WST-1 assay; format: functional
How it was run: (§2)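 Cells from ATCC, grown in DMEM with 10% heat-inactivated FBS at 37 °C in humidified 5% CO2. Log-phase cells seeded at 5 × 10^3 cells/well and left to recover overnight, then exposed to varying compound concentrations for 48 h. Controls received medium with 0.2% DMSO vehicle. CCK-8 ([…]) reagent added at 5 µL/well for 2 h, then absorbance read.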

ACHN [6] = assay: Cytotoxicity against human ACHN cells at 1 uM after 48 hrs by WST-1 assay; format: functional; how it was run: as §1
PANC-1 [7] = assay: Cytotoxicity against human PANC1 cells at 0.01 uM after 48 hrs by WST-1 assay; format: functional; how it was run: as §2
Calu-1 [8] = assay: Cytotoxicity against human Calu1 cells at 1 uM after 48 hrs by WST-1 assay; format: functional; how it was run: as §1
ACHN [9] = assay: Cytotoxicity against human ACHN cells at 0.3 uM after 48 hrs by WST-1 assay; format: functional; how it was run: as §1
NCI-H460 [10] = assay: Cytotoxicity against human NCI-H460 cells at 0.03 uM after 48 hrs by WST-1 assay; format: functional; how it was run: as §2
ACHN [11] = assay: Cytotoxicity against human ACHN cells after 48 hrs by WST-1 assay; format: functional, cell-based; how it was run: as §1
Calu-1 [12] = assay: Cytotoxicity against human Calu1 cells at 10 uM after 48 hrs by WST-1 assay; format: functional; how it was run: as §1
MCF-10A [13] = assay: Cytotoxicity against human MCF10A cells after 48 hrs by WST1 assay; format: cell-based
NCI-H460 [14] = assay: Cytotoxicity against human NCI-H460 cells at 10 uM after 48 hrs by WST-1 assay; format: functional; how it was run: as §2
MCF-10A [15] = assay: Cytotoxicity against human MCF10A cells at 0.1 uM after 48 hrs by WST1 assay; format: cell-based
MCF-10A [16] = assay: Cytotoxicity against human MCF10A cells at 3 uM after 48 hrs by WST1 assay; format: cell-based
Calu-1 [17] = assay: Cytotoxicity against human Calu1 cells at 0.3 uM after 48 hrs by WST-1 assay; format: functional; how it was run: as §1
NCI-H460 [18] = assay: Cytotoxicity against human NCI-H460 cells at 1 uM after 48 hrs by WST-1 assay; format: functional; how it was run: as §2
ACHN [19] = assay: Cytotoxicity against human ACHN cells at 0.1 uM after 48 hrs by WST-1 assay; format: functional; how it was run: as §1
HCT-116 [20] = assay: Cytotoxicity against human HCT116 cells after 48 hrs by WST-1 assay; format: functional, cell-based; conditions: HCT-116, 48 h; how it was run: as §1
NCI-H460 [21] = assay: Cytotoxicity against human NCI-H460 cells at 0.3 uM after 48 hrs by WST-1 assay; format: functional; how it was run: as §2
ACHN [22] = assay: Cytotoxicity against human ACHN cells at 0.01 uM after 48 hrs by WST-1 assay; format: functional; how it was run: as §1
PANC-1 [23] = assay: Cytotoxicity against human PANC1 cells after 48 hrs by WST-1 assay; format: functional, cell-based; conditions: PANC-1, 48 h; how it was run: as §2
Calu-1 [24] = assay: Cytotoxicity against human Calu1 cells at 0.01 uM after 48 hrs by WST-1 assay; format: functional; how it was run: as §1
HCT-116 [25] = assay: Cytotoxicity against human HCT116 cells at 30 uM after 48 hrs by WST-1 assay; format: functional; how it was run: as §1
NCI-H460 [26] = assay: Cytotoxicity against human NCI-H460 cells at 0.1 uM after 48 hrs by WST-1 assay; format: functional; how it was run: as §2
MCF-10A [27] = assay: Cytotoxicity against human MCF10A cells at 1 uM after 48 hrs by WST1 assay; format: cell-based
PANC-1 [28] = assay: Cytotoxicity against human PANC1 cells at 30 uM after 48 hrs by WST-1 assay; format: functional; how it was run: as §2
PANC-1 [29] = assay: Cytotoxicity against human PANC1 cells at 1 uM after 48 hrs by WST-1 assay; format: functional; how it was run: as §2
ACHN [30] = assay: Cytotoxicity against human ACHN cells at 0.03 uM after 48 hrs by WST-1 assay; format: functional; how it was run: as §1
HCT-116 [31] = assay: Cytotoxicity against human HCT116 cells at 1 uM after 48 hrs by WST-1 assay; format: functional; how it was run: as §1
HCT-116 [32] = assay: Cytotoxicity against human HCT116 cells at 0.03 uM after 48 hrs by WST-1 assay; format: functional; how it was run: as §1
HCT-116 [33] = assay: Cytotoxicity against human HCT116 cells at 3 uM after 48 hrs by WST-1 assay; format: functional; how it was run: as §1
NCI-H460 [34] = assay: Cytotoxicity against human NCI-H460 cells at 0.01 uM after 48 hrs by WST-1 assay; format: functional; how it was run: as §2
PANC-1 [35] = assay: Cytotoxicity against human PANC1 cells at 0.1 uM after 48 hrs by WST-1 assay; format: functional; how it was run: as §2
MCF-10A [36] = assay: Cytotoxicity against human MCF10A cells at 0.3 uM after 48 hrs by WST1 assay; format: cell-based
HCT-116 [37] = assay: Cytotoxicity against human HCT116 cells at 10 uM after 48 hrs by WST-1 assay; format: functional; how it was run: as §1
PANC-1 [38] = assay: Cytotoxicity against human PANC1 cells at 3 uM after 48 hrs by WST-1 assay; format: functional; how it was run: as §2
PANC-1 [39] = assay: Cytotoxicity against human PANC1 cells at 0.03 uM after 48 hrs by WST-1 assay; format: functional; how it was run: as §2
ACHN [40] = assay: Cytotoxicity against human ACHN cells at 30 uM after 48 hrs by WST-1 assay; format: functional; how it was run: as §1
Calu-1 [41] = assay: Cytotoxicity against human Calu1 cells at 0.03 uM after 48 hrs by WST-1 assay; format: functional; how it was run: as §1
NCI-H460 [42] = assay: Cytotoxicity against human NCI-H460 cells at 30 uM after 48 hrs by WST-1 assay; format: functional; how it was run: as §2
HCT-116 [43] = assay: Cytotoxicity against human HCT116 cells at 0.3 uM after 48 hrs by WST-1 assay; format: functional; how it was run: as §1
MCF-10A [44] = assay: Cytotoxicity against human MCF10A cells at 10 uM after 48 hrs by WST1 assay; format: cell-based
MCF-10A [45] = assay: Cytotoxicity against human MCF10A cells at 0.03 uM after 48 hrs by WST1 assay; format: cell-based
PANC-1 [46] = assay: Cytotoxicity against human PANC1 cells at 10 uM after 48 hrs by WST-1 assay; format: functional; how it was run: as §2
NCI-H460 [47] = assay: Cytotoxicity against human NCI-H460 cells after 48 hrs by WST-1 assay; format: functional, cell-based; conditions: NCI-H460, 48 h; how it was run: as §2
HCT-116 [48] = assay: Cytotoxicity against human HCT116 cells at 0.1 uM after 48 hrs by WST-1 assay; format: functional; how it was run: as §1
Calu-1 [49] = assay: Cytotoxicity against human Calu1 cells at 30 uM after 48 hrs by WST-1 assay; format: functional; how it was run: as §1
HCT-116 [50] = assay: Cytotoxicity against human HCT116 cells at 0.01 uM after 48 hrs by WST-1 assay; format: functional; how it was run: as §1
PANC-1 [51] = assay: Cytotoxicity against human PANC1 cells at 0.3 uM after 48 hrs by WST-1 assay; format: functional; how it was run: as §2
Calu-1 [52] = assay: Cytotoxicity against human Calu1 cells after 48 hrs by WST-1 assay; format: functional, cell-based; conditions: Calu-1, 48 h; how it was run: as §1
Calu-1 [53] = assay: Cytotoxicity against human Calu1 cells at 3 uM after 48 hrs by WST-1 assay; format: functional; how it was run: as §1
MCF-10A [54] = assay: Cytotoxicity against human MCF10A cells at 0.01 uM after 48 hrs by WST1 assay; format: cell-based

For `CCOC(=O)C(C)C(=O)c1cnccn1` (centres undefined), the Activity (ACHN [1]) was 51.6%, the Activity (ACHN [2]) was 67.4% and the Activity (Calu-1 [3]) was 6.7%. For the same compound, the Activity (MCF-10A [4]) was 82.8%, the Activity (NCI-H460 [5]) was 55% and the Activity (ACHN [6]) was 46.2%. It also gave an Activity (PANC-1 [7]) of 8.3%, an Activity (Calu-1 [8]) of 22.8% and an Activity (ACHN [9]) of 27.9%. It also gave an Activity (NCI-H460 [10]) of 6.7%, an IC50 (ACHN [11]) of 3 µM and an Activity (Calu-1 [12]) of 85.3%. The IC50 (MCF-10A [13]) was 21.2 µM, the Activity (NCI-H460 [14]) was 87% and the Activity (MCF-10A [15]) was -9.5%. It also gave an Activity (MCF-10A [16]) of 24%, an Activity (Calu-1 [17]) of 9.4% and an Activity (NCI-H460 [18]) of 44.6%. It also gave an Activity (ACHN [19]) of 19%, an IC50 (HCT-116 [20]) of 1.3 µM and an Activity (NCI-H460 [21]) of 38.6%. For the same compound, the Activity (ACHN [22]) was -23.4%, the IC50 (PANC-1 [23]) was 2.9 µM and the Activity (Calu-1 [24]) was 1.5%. The Activity (HCT-116 [25]) was 100%, the Activity (NCI-H460 [26]) was 14.2% and the Activity (MCF-10A [27]) was 6.3%. The Activity (PANC-1 [28]) was 100%, the Activity (PANC-1 [29]) was 29.2% and the Activity (ACHN [30]) was -28.9%. The Activity (HCT-116 [31]) was 44.8%, the Activity (HCT-116 [32]) was 18.8% and the Activity (HCT-116 [33]) was 92.2%. The Activity (NCI-H460 [34]) was 3.6%, the Activity (PANC-1 [35]) was 13.6% and the Activity (MCF-10A [36]) was -6.8%. The Activity (HCT-116 [37]) was 90%, the Activity (PANC-1 [38]) was 67.8% and the Activity (PANC-1 [39]) was 10%. The Activity (ACHN [40]) was 82.3%, the Activity (Calu-1 [41]) was 2.9% and the Activity (NCI-H460 [42]) was 100%. For the same compound, the Activity (HCT-116 [43]) was 32.3%, the Activity (MCF-10A [44]) was 39.1% and the Activity (MCF-10A [45]) was -14.1%. The Activity (PANC-1 [46]) was 92.1%, the IC50 (NCI-H460 [47]) was 3 µM and the Activity (HCT-116 [48]) was 26.9%. The Activity (Calu-1 [49]) was 99.2%, the Activity (HCT-116 [50]) was 9.4% and the Activity (PANC-1 [51]) was 15.9%. For the same compound, the IC50 (Calu-1 [52]) was 2.8 µM, the Activity (Calu-1 [53]) was 60.8% and the Activity (MCF-10A [54]) was -15.2%.
